# ChEMBL document CHEMBL4266027, “Cyanobufalins: Cardioactive Toxins from Cyanobacterial Blooms” (J Nat Prod, 2018)
# Tests used:
# Format in all cases: cell-based
# Cardiac muscle cell [1] = experiment: Toxicity in human inducible pluripotent stem cell derived cardiomyocytes assessed as change in beating amplitude at 0.32 nM after 8 mins; settings: 0.00032 µM
# Summary of the method: (§1)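 Human iPSC-derived cardiomyocytes (Cor.4U) were grown to stable beating cultures and monitored by impedance in real time with 20 s recordings. Compounds were given as a dilution series from 0.32 nM to 5 μM, dosed twice 24 h apart, with monitoring over 48 h. Beating amplitude was taken from each negative peak to the following positive peak and reported as % change.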
# Cardiac muscle cell [2] = experiment: Toxicity in human inducible pluripotent stem cell derived cardiomyocytes assessed as change in beating amplitude at 0.32 nM after 33 mins; settings: 0.55 h, 0.00032 µM; summary of the method: as §1
# Cardiac muscle cell [3] = experiment: Toxicity in human inducible pluripotent stem cell derived cardiomyocytes assessed as change in beating amplitude at 0.32 nM after 66 mins; settings: 1.1 h, 0.00032 µM; summary of the method: as §1
# Cardiac muscle cell [4] = experiment: Toxicity in human inducible pluripotent stem cell derived cardiomyocytes assessed as change in beating amplitude at 0.32 nM after 4 hrs; settings: 0.00032 µM; summary of the method: as §1
# Cardiac muscle cell [5] = experiment: Toxicity in human inducible pluripotent stem cell derived cardiomyocytes assessed as change in beating amplitude at 0.32 nM after 12 hrs; settings: 0.00032 µM; summary of the method: as §1
# Cardiac muscle cell [6] = experiment: Toxicity in human inducible pluripotent stem cell derived cardiomyocytes assessed as change in beating amplitude at 0.32 nM after 24 hrs; settings: 0.00032 µM; summary of the method: as §1
# Cardiac muscle cell [7] = experiment: Toxicity in human inducible pluripotent stem cell derived cardiomyocytes assessed as change in beating amplitude at 0.32 nM after 36 hrs; settings: 0.00032 µM; summary of the method: as §1
# Cardiac muscle cell [8] = experiment: Toxicity in human inducible pluripotent stem cell derived cardiomyocytes assessed as change in beating amplitude at 0.32 nM after 48 hrs; settings: 0.00032 µM; summary of the method: as §1
# Cardiac muscle cell [9] = experiment: Toxicity in human inducible pluripotent stem cell derived cardiomyocytes assessed as change in beating amplitude at 1.6 nM after 33 mins; settings: 0.55 h, 0.0016 µM; summary of the method: as §1
# Cardiac muscle cell [10] = experiment: Toxicity in human inducible pluripotent stem cell derived cardiomyocytes assessed as change in beating amplitude at 1.6 nM after 66 mins; settings: 1.1 h, 0.0016 µM; summary of the method: as §1
# Cardiac muscle cell [11] = experiment: Toxicity in human inducible pluripotent stem cell derived cardiomyocytes assessed as change in beating amplitude at 1.6 nM after 4 hrs; settings: 0.0016 µM; summary of the method: as §1
# Cardiac muscle cell [12] = experiment: Toxicity in human inducible pluripotent stem cell derived cardiomyocytes assessed as change in beating amplitude at 1.6 nM after 12 hrs; settings: 0.0016 µM; summary of the method: as §1
# Cardiac muscle cell [13] = experiment: Toxicity in human inducible pluripotent stem cell derived cardiomyocytes assessed as change in beating amplitude at 1.6 nM after 24 hrs; settings: 0.0016 µM; summary of the method: as §1
# Cardiac muscle cell [14] = experiment: Toxicity in human inducible pluripotent stem cell derived cardiomyocytes assessed as change in beating amplitude at 1.6 nM after 36 hrs; settings: 0.0016 µM; summary of the method: as §1
# Cardiac muscle cell [15] = experiment: Toxicity in human inducible pluripotent stem cell derived cardiomyocytes assessed as change in beating amplitude at 1.6 nM after 48 hrs; settings: 0.0016 µM; summary of the method: as §1
# Cardiac muscle cell [16] = experiment: Toxicity in human inducible pluripotent stem cell derived cardiomyocytes assessed as change in beating amplitude at 8 nM after 33 mins; settings: 0.55 h, 0.008 µM; summary of the method: as §1
# Cardiac muscle cell [17] = experiment: Toxicity in human inducible pluripotent stem cell derived cardiomyocytes assessed as change in beating amplitude at 8 nM after 66 mins; settings: 1.1 h, 0.008 µM
# Summary of the method: (§2)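 Cor.4U hiPSC-derived cardiomyocytes grown to stable beating cultures, then monitored by impedance in RTCA Cardio plates with 20 s recordings. Compounds tested as a dilution series from 0.32 nM to 5 μM, dosed twice 24 h apart, followed over 48 h. Beating amplitude is taken from each negative peak to the next positive peak and reported as percent change.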
# Cardiac muscle cell [18] = experiment: Toxicity in human inducible pluripotent stem cell derived cardiomyocytes assessed as change in beating amplitude at 8 nM after 4 hrs; settings: 0.008 µM; summary of the method: as §2
# Cardiac muscle cell [19] = experiment: Toxicity in human inducible pluripotent stem cell derived cardiomyocytes assessed as change in beating amplitude at 8 nM after 12 hrs; settings: 0.008 µM; summary of the method: as §1
# Cardiac muscle cell [20] = experiment: Toxicity in human inducible pluripotent stem cell derived cardiomyocytes assessed as change in beating amplitude at 8 nM after 24 hrs; settings: 0.008 µM; summary of the method: as §1
# Cardiac muscle cell [21] = experiment: Toxicity in human inducible pluripotent stem cell derived cardiomyocytes assessed as change in beating amplitude at 40 nM after 33 mins; settings: 0.55 h, 0.04 µM; summary of the method: as §1
# Cardiac muscle cell [22] = experiment: Toxicity in human inducible pluripotent stem cell derived cardiomyocytes assessed as change in beating amplitude at 40 nM after 66 mins; settings: 1.1 h, 0.04 µM; summary of the method: as §1
# Cardiac muscle cell [23] = experiment: Toxicity in human inducible pluripotent stem cell derived cardiomyocytes assessed as change in beating amplitude at 1.6 nM after 8 mins; settings: 0.0016 µM; summary of the method: as §1
# Cardiac muscle cell [24] = experiment: Toxicity in human inducible pluripotent stem cell derived cardiomyocytes assessed as change in beating amplitude at 8 nM after 8 mins; settings: 0.008 µM; summary of the method: as §2
# Cardiac muscle cell [25] = experiment: Toxicity in human inducible pluripotent stem cell derived cardiomyocytes assessed as change in beating amplitude at 40 nM after 8 mins; settings: 0.04 µM; summary of the method: as §1
# Cardiac muscle cell [26] = experiment: Toxicity in human inducible pluripotent stem cell derived cardiomyocytes assessed as increase in beating amplitude at >= 40 nM up to 48 hrs; summary of the method: as §2
# Cardiac muscle cell [27] = experiment: Toxicity in human inducible pluripotent stem cell derived cardiomyocytes assessed as increase in beating amplitude at 8 nM up to 48 hrs; settings: 0.008 µM; summary of the method: as §2
compound,measurement,setting,value
CC1(C)[C@@H](OC(N)=O)C=C[C@]2(C=O)[C@H]3CC[C@]4(C)[C@@H](c5ccc(=O)oc5)[C@@H](Cl)C[C@]4(O)C3=CC[C@@H]12,Activity,Cardiac muscle cell [1],-2.7%
same,Activity,Cardiac muscle cell [2],0.7%
same,Activity,Cardiac muscle cell [3],-1.9%
same,Activity,Cardiac muscle cell [4],19%
same,Activity,Cardiac muscle cell [5],23%
same,Activity,Cardiac muscle cell [6],30%
same,Activity,Cardiac muscle cell [7],57%
same,Activity,Cardiac muscle cell [8],30%
same,Activity,Cardiac muscle cell [9],-2.1%
same,Activity,Cardiac muscle cell [10],2.6%
same,Activity,Cardiac muscle cell [11],9.7%
same,Activity,Cardiac muscle cell [12],3.3%
same,Activity,Cardiac muscle cell [13],2.8%
same,Activity,Cardiac muscle cell [14],11%
same,Activity,Cardiac muscle cell [15],-20%
same,Activity,Cardiac muscle cell [16],7.5%
same,Activity,Cardiac muscle cell [17],14%
same,Activity,Cardiac muscle cell [18],-19%
same,Activity,Cardiac muscle cell [19],-18%
same,Activity,Cardiac muscle cell [20],-59%
same,Activity,Cardiac muscle cell [21],13%
same,Activity,Cardiac muscle cell [22],-94%
same,Activity,Cardiac muscle cell [23],-1.9%
same,Activity,Cardiac muscle cell [24],3.9%
same,Activity,Cardiac muscle cell [25],2.6%
same,Activity,Cardiac muscle cell [26],Toxic
same,Activity,Cardiac muscle cell [27],Toxic
